Bioassay records: PubChem BioAssay, several laboratories
PG9 binder = binders of HIV-1 gp120 antibody PG9, primary screen, biochemical, TR-FRET | HIV-1 gp120 / PG9 antibody interaction | TR-FRET gp120-PG9 antibody binding | inhibition, % at 6.7 µM | 360,000 compounds, 0.43% hits; in the data active means inhibition above about 8.5%
hiPSC survival = enhancers of single-cell hiPSC survival, primary screen, ATPlite luminescence; 100% = ROCK inhibitor wells, 0% = DMSO; survival enhancement, % at 20 µM; 360,000 compounds, 0.044% hits; AID 602274, 2012; in the data active means survival enhancement above about 18%;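 further: cells exposed to compounds for 16 hours before the ATP read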
Rev-erbA mod = modulators of Rev-erb alpha DNA binding, primary screen, biochemical, FITC-DNA, fluorescence polarization, uHTS. Nuclear receptor subfamily 1 group D member 1 (Homo sapiens), P20393. Rev-erbα–FITC-DNA binding, 90 min. activity, % at 10 µM. 370,000 compounds, 0.79% hits. AID 1259318, 2017;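 active means activity above about 14%, limit read from the data; passing the limit was not always enough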;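 further: 0% = DMSO wells with 35 nM protein and 100% = DMSO wells with 750 nM protein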
Target sequence (P20393 whole entry, looked up): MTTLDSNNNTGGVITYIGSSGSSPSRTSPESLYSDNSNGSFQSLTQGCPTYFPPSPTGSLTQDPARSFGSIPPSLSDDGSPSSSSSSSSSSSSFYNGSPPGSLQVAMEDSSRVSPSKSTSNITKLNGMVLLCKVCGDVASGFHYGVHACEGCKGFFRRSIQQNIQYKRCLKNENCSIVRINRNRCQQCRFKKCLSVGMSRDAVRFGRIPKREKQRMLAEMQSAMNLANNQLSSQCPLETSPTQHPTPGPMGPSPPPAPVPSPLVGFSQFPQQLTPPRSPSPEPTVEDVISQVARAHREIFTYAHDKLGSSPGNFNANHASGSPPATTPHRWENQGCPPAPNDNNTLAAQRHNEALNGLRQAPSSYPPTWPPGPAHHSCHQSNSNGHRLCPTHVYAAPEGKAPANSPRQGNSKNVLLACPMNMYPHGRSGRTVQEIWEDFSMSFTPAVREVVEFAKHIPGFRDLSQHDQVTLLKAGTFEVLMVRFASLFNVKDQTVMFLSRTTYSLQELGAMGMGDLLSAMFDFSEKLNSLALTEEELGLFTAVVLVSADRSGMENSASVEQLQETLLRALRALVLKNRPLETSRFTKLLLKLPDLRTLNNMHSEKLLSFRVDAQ
H9c2 TAG inh = inhibitors of triacylglycerol accumulation, primary screen, cell-based, uHTS, fluorescence, H9c2; inhibition, % at 12.5 µM; H9c2 cells, Nile Red lipid (TAG) fluorescence; cells loaded with 200 µM oleic acid; AID 651582, 2012; 230,000 compounds, 0.66% hits;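 active means pattern-corrected inhibition of lipid staining of at least 50% with the nuclear-stain viability signal not falling by more than 50%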;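 further: 0% = DMSO wells and 100% = triacsin C control wells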
T cruzi inh = inhibitors of intracellular T. cruzi growth, primary screen, luminescence, NIH3T3 host cells. T. cruzi beta-gal in NIH3T3, 90 h. inhibition, % (no concentration beside the values). 300,000 compounds, 1.4% hits;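 active means mean inhibition across valid replicates above about 55%, limit read from the data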;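 further: signal also drops with host cell toxicity which is not excluded here; 0% = plate median of DMSO wells and 100% = zero luminescence signal; higher percent means less beta-gal luminescence so fewer parasites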
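Assay system: NIH/3T3 host cells with β-galactosidase reporter T. cruzi; input: 5,000 host fibroblasts per well; compound: single 50 nL compound addition per well in DMSO; timing: ≥90 h infection period, 3 h prior cell attachment; measured by: GalScreen β-gal luminescence, detergent lysis, 60 min; evaluation: percent inhibition of parasite-derived β-gal signal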
beta cell repl = inducers of MIN6 beta-cell proliferation, primary screen, ATP luminescence, uHTS; proliferation, % at 10 µM; MIN6 cells proliferation, ATPlite luminescence, 48 h; cells starved in 0.2% serum; 100% = growth in 10% serum; 330,000 compounds, 0.29% hits; AID 2380, 2010;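 active means compounds whose signal lies at least 3.5 SD above the mean of all wells on their plate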;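 further: 0% = DMSO-treated cells in low-serum medium and 100% = 10% serum control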
Rev-erbA confirm = modulators of Rev-erb alpha DNA binding, confirmation, biochemical, FITC-DNA, fluorescence polarization, single point; activation, % at 25 µM; 90 min; shares compounds with Rev-erbA mod; 3,000 compounds, 61% hits; AID 1259319, 2017;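 active means activation at or above a set limit, or at least 3 SD above the negative control mean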;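 further: 0% = 35 nM protein with DMSO and 100% = 750 nM protein high control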
The depositor's hits bear a star; . = no result given. Sampled rows, rich in hits. Any-hit rate of the full collection: about 2.9%.

SMILES	PG9 binder	hiPSC survival	Rev-erbA mod	H9c2 TAG inh	T cruzi inh	beta cell repl	Rev-erbA confirm
COc1ccc(-c2nc3c(c(=O)[nH]c(=O)n3Cc3ccccc3)n2C)cc1	0	-2	43*	4	12	-5	0
CC(C)C(=O)N1CCN(c2ccccc2NC(=S)NC(=O)Cc2ccccc2)CC1	0	0	17*	36	4	-3	2
O=C(CSc1n[nH]c(=O)n1C1CC1)Nc1cc(Cl)ccc1Oc1ccccc1	1	1	4	10	-12	-4	.
COc1ccc([C@H]2CC(=O)C=C(c3cc(Cl)cc(Cl)c3)C2)cc1	-1	0	-4	-8	.	-7	.
CCN(C(=O)c1ccco1)c1nnc(-c2ccc(OC)cc2)s1	3	-6	25*	-22	-4	-3	-4
Cc1cccn2cc(-c3ccc(NC(=O)Cc4ccccc4)cc3)nc12	1	0	-7	-10	15	4	.
COc1ccc(-c2cc(C(=O)OCC(=O)c3c(N)n(C)c(=O)n(C)c3=O)c3ccccc3n2)cc1	0	0	30*	23	42	-1	19*
Fc1ccccc1Oc1nc(-c2ccncc2)nc2ccccc12	0	0	33*	9	12	0	15
Cc1cc(Br)c2nc(-c3cccc(Br)c3)c(Cc3cccc(Cl)c3)n2c1	6	.	18*	.	.	.	7
CCOc1cc(/C=C(/C#N)c2nc3ccccc3[nH]2)ccc1Oc1ccc([N+](=O)[O-])cn1	0	-1	6	.	36	-3	.
C=CCn1c(=O)c(C(=O)NCCc2ccc(Cl)cc2)c(O)c2cc(OC)c(OC)cc21	0	1	29*	.	1	-3	4
COc1ccc(S(=O)(=O)c2ccc(OC)cc2)cc1	1	0	-1	-16	6	-1	.
CCOC(=O)c1c(C)nc2sc3c(=O)[nH]cnc3c2c1-c1ccc(OC)cc1	1	0	-3	.	10	1	.
O=C1CNC(=O)/C1=C\c1ccc(O)cc1	-2	4	-1	.	-16	1	.
CCOC(=O)c1c(C)nc2c(c1-c1ccc(OC)c(OC)c1)C(=O)c1ccccc1-2	2	-1	53*	.	8	-3	47*
COc1ccc(-c2ccc3oc(-c4ccsc4)cc(=O)c3c2)cc1F	-7	-2	66*	-4	.	-1	31*
N#C/C(=C\c1ccc(N2CCOCC2)o1)C(=O)NCC1CCCO1 (stereo unspecified)	-17	3	21*	.	1	-1	13
Cc1cc(C)nc(NC(=S)Nc2cccc(Cl)c2Cl)c1	2	0	63*	-3	2	0	5
COc1ccc(-c2cc3ncc(C(C)=O)c(C)n3n2)cc1	0	-1	36*	17	-2	-3	13
Cc1ccc(-n2nnc(-c3cc4ccccc4nc3Cl)n2)cc1	0	0	35*	-4	8	-2	30*
CCOC(=O)c1c(-c2cccs2)csc1NC(=O)c1ccco1	-2	-2	36*	-10	-2	-4	11
COc1ccc(NC(=O)CSc2nnc(-c3ccccn3)n2N)cc1Cl	0	0	-6	.	-1	-2	.
Cn1c(C(=O)Nc2ccc3c(c2)OCO3)cc2c(=O)n(C)c3ccccc3c21	-1	0	-6	22	13	6	.
COc1ccc2oc(C(=O)OC(C)C(=O)N(C)c3ccccc3)c(C)c2c1 (stereo unspecified)	-1	2	-3	-11	1	0	.
c1ccc(-c2sc3ccccc3c2-c2ccc(OCCN3CCCCC3)cc2)cc1	-1	0	-2	17	.	-6	.
SMILES	PG9 binder	hiPSC survival	Rev-erbA mod	H9c2 TAG inh	T cruzi inh	beta cell repl	Rev-erbA confirm
N#C/C(=C\Nc1ccc2c(c1)OCCO2)C(=O)NCc1ccco1	0	1	2	3	-9	-2	.
Nc1nc(-c2ccccc2)c(N=Nc2ccccc2Cl)s1	-2	-1	30*	.	31	-3	27*
c1ccn(-c2ccc(-c3ccn[nH]3)cc2)c1	0	0	-1	7	11	-4	.
CCc1cc2c(C)cc(C)cc2nc1SCC(=O)Nc1cc(C)on1	0	1	97*	13	15	-5	19*
CCOc1ccc(C(=O)C(CCC(CN(C)C)C(=O)c2ccc(OCC)cc2)CN(C)C)cc1 (stereo unspecified)	0	-3	3	81	31	.	.
Cc1ccccc1NC(=O)c1cccc(Cn2cc(Br)c([N+](=O)[O-])n2)c1	-1	1	-2	-12	48	-1	.
CCC(C)(C)n1nnnc1C(c1ccncc1)N1CCN(c2cccc(OC)c2)CC1 (stereo unspecified)	-1	-3	.	.	28	-3	.
COC(=O)c1ccc(COc2ccc(C(C)(C)C)cc2)o1	-1	-1	-4	.	-20	-2	.
Cc1cc(N2CCOCC2)n2nc(C)c(-c3ccc(Cl)cc3)c2n1	1	2	26*	.	1	-2	-1
Cc1ccc(S(=O)(=O)n2cnc3cc([N+](=O)[O-])ccc32)cc1C	-1	0	-1	.	-32	-2	.
O=C(Nc1ccc2oc(-c3ccc(F)cc3)nc2c1)c1ccccc1F	6	0	41*	17	-7	-2	25*
O=C(NNc1nc2ccccc2s1)c1ccc(F)cc1	-1	-2	-3	.	2	0	.
Cc1ccc2cc(CCNC(=O)C(=O)c3c[nH]c4ccccc34)c(=O)[nH]c2c1	-1	-3	40*	.	-17	0	19*
COc1cc(-c2nc3sc(C)c(C)c3c(=O)o2)cc(OC)c1OC	1	-1	31*	.	-9	-3	18
COC(=O)C12C=C3CC(c4ccc(C(F)(F)F)cc4)=C3C(=O)N1Cc1[nH]c3ccccc3c1C2 (stereo unspecified)	.	.	1	.	.	.	.
COc1nc(-c2ccc(C)cc2)ccc1-c1noc(-c2cccnc2)n1	0	5	22*	-15	7	0	8
Cc1ccc(NC(=O)c2csc(-c3ccccc3)c2C)cc1	3	-2	-3	.	.	.	.
